For data set [1], the system named is Mus musculus. In words: Analgesic activity against acetic acid-induced writhing in po dosed Swiss mouse administered 1 hr before acetic acid challenge measured after 5 mins for 20 mins. Format: functional, organism-based. Summed up:
(§1)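 Male Swiss mice (20-25 g), fasted overnight, water allowed, six per group. Oral dosing with CMC vehicle given 1 h before ip 0.6% acetic acid or ip magnesium sulfate 120 mg/kg. Abdominal constriction, trunk turning and hind-leg extension counted: for acetic acid over 20 min starting 5 min post-injection, for MgSO4 over 5 min. Mean ± SEM.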
A general note: An intraperitoneal irritant provokes the stretching counted in writhing tests.

The test system of data set [2] is Rattus norvegicus. Nature of the data set: AUC (0 to 6 hrs) in Wistar rat assessed as ketorolac release at 0.163 mg/kg, po. Type of data set: ADME, organism-based, Plasma. Further details: time < 6 hr, dose 0.163 mg/kg, route oral. The following applies: in vivo. Summed up:
(§2)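 Male Wistar rats (200 ± 20 g), single oral dose; killed by decapitation at […], at least three rats per time point, each measured in triplicate. Plasma deproteinized with acetonitrile, centrifuged, organic phase analyzed by C18 HPLC at 313 nm with tolmetine internal standard. Calibration 0.1-100 µg/mL in drug-free matrix. Parameters taken from semilog concentration-time plots.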

Data set [3] in a line: Stability in rat plasma assessed as half life. Type of data set: ADME, cell-free. Summed up:
(§3)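 Solutions of 100 µg/mL (ketorolac tris salt at 90.5 µg/mL) held at 37 °C for 24 h in 0.1 N HCl (pH 1), phosphate buffer pH 7.4 or 8.0, or plasma. Samples taken hourly; plasma samples extracted with acetonitrile (1:2) and centrifuged. Remaining ester measured by HPLC diode array at 313 nm. Pseudo-first-order t1/2 from log plots over time; mean ± SEM.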

Data set [4] has as its system Rattus norvegicus. In words: Half life in Wistar rat assessed as ketorolac release at 0.163 mg/kg, po. Format: ADME, organism-based. Further details: dose 0.163 mg/kg, route oral. The following applies: in vivo. Summed up: as §2
The subject of data set [5] is Mus musculus. In words: Analgesic activity against magnesium sulfate-induced writhing in po dosed Swiss mouse administered 1 hr before magnesium sulfate challenge measured for 5 mins. Format: functional, organism-based. Summed up:
as §1

Data set [6] is described as follows: Chemical stability assessed as hydrolysis half life in 0.1N HCl at pH 1. Format: physicochemical. Summed up:
as §3

Data set [7] is described as follows: Chemical stability assessed as hydrolysis half life in phosphate buffer at pH 7.4. Type of data set: physicochemical. Summed up:
as §3

For data set [8], the system named is Rattus norvegicus. In words: Tmax in Wistar rat assessed as ketorolac release at 0.163 mg/kg, po. Type of data set: ADME, organism-based. Further details: dose 0.163 mg/kg, route oral. The following applies: in vivo. Summed up: as §2
The subject of data set [9] is Mus musculus. Nature of the data set: Analgesic activity against acetic acid-induced writhing in Swiss mouse at 0.163 mg/kg, po administered 1 hr before acetic acid challenge measured after 5 mins for 20 mins. Type of data set: functional, organism-based. Further details: dose 0.163 mg/kg. Summed up:
as §1

In data set [10] the test system is Rattus norvegicus. In words: Mean residence time in Wistar rat assessed as time required for 63.2% of administered dose to be eliminated as ketorolac at 0.163 mg/kg, po. Type of data set: ADME, organism-based. Further details: dose 0.163 mg/kg, route oral. As to conditions: in vivo. Summed up: as §2
The nature of data set [11]: Chemical stability assessed as hydrolysis half life in phosphate buffer at pH 8.0. Format: physicochemical. Summed up:
as §3

Data set [12] deals with Rattus norvegicus. In words: Elimination half life in Wistar rat assessed as ketorolac release at 0.163 mg/kg, po. Format: ADME, organism-based. Further details: dose 0.163 mg/kg, route oral. As to conditions: in vivo. Summed up: as §2
Data set [13] has as its system Rattus norvegicus. Nature of the data set: AUMC (0 to 6 hrs) in Wistar rat assessed as ketorolac release at 0.163 mg/kg, po. Type of data set: ADME, organism-based. Further details: dose 0.163 mg/kg, route oral. The following applies: in vivo. Summed up:
as §2

Data set [14] relates to Mus musculus. In words: Gastrointestinal toxicity in fasted Swiss mouse assessed ulcer index at 0.163 mg/kg, po after 4 hrs. Type of data set: organism-based. Further details: dose 0.163 mg/kg, route oral. The following applies: in vivo. Summed up: (§4)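 Male Swiss mice, fasted 16-18 h, n = 6 per group, dosed orally (vehicle 0.5% CMC). Killed 4 h later; stomach opened along greater curvature, rinsed with saline and examined under magnifier. Scoring: irritation 1, lesions 1-3 mm 5, lesions >3 mm 10. Gastric lesion score and ulcer number given as mean ± SEM.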

In data set [15] the test system is Rattus norvegicus. Nature of the data set: Cmax in Wistar rat assessed as ketorolac release at 0.163 mg/kg, po. Further details: dose 0.163 mg/kg, route oral. Format: ADME, organism-based. As to conditions: in vivo. Summed up:
as §2

For data set [16], the system named is Rattus norvegicus. In words: Systemic clearance in Wistar rat assessed as ketorolac release at 0.163 mg/kg, po. Format: ADME, organism-based. Further details: dose 0.163 mg/kg, route oral. The following applies: in vivo. Summed up: as §2
Data set [17] deals with Rattus norvegicus. In words: AUMC (0 to 6 hrs) in Wistar rat at 0.1 mg/kg, po. As to conditions: in vivo. Further details: dose 0.1 mg/kg, route oral. Type of data set: ADME, organism-based. Summed up:
as §2

Data set [18] is described as follows: Mean residence time in Wistar rat assessed as time required for 63.2% of administered dose to be eliminated at 0.1 mg/kg, po. Further details: dose 0.1 mg/kg, route oral. As to conditions: in vivo. Format: ADME, organism-based. Summed up: as §2
The subject of data set [19] is Mus musculus. In words: Antiinflammatory activity in Swiss mouse assessed as reduction in carrageenan-induced hind paw edema at 0.1 mg/kg, po administered 1 hr before carrageenan challenge. Format: functional, organism-based. Further details: dose 0.1 mg/kg. Summed up: (§5)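 Male Swiss mice, six per group, dosed orally (CMC vehicle) 1 h before subplantar injection of 50 µL of 1% λ-carrageenan in saline into the right hind paw. Paw volume read by plethysmometer at intervals up to 96 h. Edema taken as volume minus basal volume measured just before injection. Mean ± SEM.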
(In general: Carrageenan injected into the paw causes an acute inflammation.)

The nature of data set [20]: AUC (0 to 6 hrs) in Wistar rat at 0.1 mg/kg, po. Type of data set: ADME, organism-based. Further details: time < 6 hr, dose 0.1 mg/kg, route oral. The following applies: plasma. Summed up:
as §2

Data set [21] in a line: Systemic clearance in Wistar rat at 0.1 mg/kg, po. Type of data set: ADME, organism-based. Further details: dose 0.1 mg/kg, route oral. As to conditions: in vivo. Summed up:
as §2

Data set [22] in a line: Tmax in Wistar rat at 0.1 mg/kg, po. Further details: dose 0.1 mg/kg, route oral. Format: ADME, organism-based. As to conditions: in vivo. Summed up:
as §2

In data set [23] the test system is Mus musculus. Nature of the data set: Antiinflammatory activity in Swiss mouse assessed as reduction in carrageenan-induced hind paw edema at 10 mg/kg, po administered 1 hr before carrageenan challenge measured after 48 hrs. Further details: dose 10 mg/kg. Type of data set: functional, organism-based. Summed up: as §5
Data set [24] can be described thus: Cmax in Wistar rat at 0.1 mg/kg, po. The following applies: in vivo. Further details: dose 0.1 mg/kg, route oral. Format: ADME, organism-based. Summed up: as §2
Data set [25] is described as follows: Half life in Wistar rat at 0.1 mg/kg, po. Format: ADME, organism-based. The following applies: in vivo. Further details: dose 0.1 mg/kg, route oral. Summed up: as §2
A short description of data set [26]: Elimination half life in Wistar rat at 0.1 mg/kg, po. Type of data set: ADME, organism-based. Further details: dose 0.1 mg/kg, route oral. The following applies: in vivo, read-out: beta t1/2 (converted). Summed up: as §2
In data set [27] the test system is Mus musculus. Nature of the data set: Gastrointestinal toxicity in fasted Swiss mouse assessed ulcer index at 0.1 mg/kg, po after 4 hrs. Type of data set: organism-based. The following applies: in vivo. Further details: dose 0.1 mg/kg, route oral. Summed up:
as §4

The source made the active and inactive calls. The calls are words filed in the database; no cut-off is given here.

The term AUC denotes the area under the concentration-time curve, a measure of exposure. As a reminder, the Tmax is the time at which the peak concentration occurs. As usually defined, the MRT is a mean duration of stay, worked out from the concentration-time curve. One may read the Cmax as the maximum level reached in the sampled fluid or tissue. In the case of `O=C(c1ccccc1)c1ccc2n1CC[C@@H]2C(=O)OC[C@H]1OC(O)[C@H](O)[C@@H](O)[C@H]1O` (stereo partly drawn), the Activity result in data set [1] and in data set [5] was “Dose-dependent effect” each time. The AUC in [2] came out at 935 ng·h/mL. Moreover, the half-life was 1.5 h in [3], 2.1 h in [6], over 4 h in data set [7] and over 4 h in [11]. Besides, the t1/2 in [4] is 5.23 h. For the same molecule, the Tmax in data set [8] amounted to 1 h. The result in [9] was Active. Also, in data set [10], the mean residence time MRT came out at 4.5 h. The “beta t1/2” value in data set [12] turned out to be 2.4 h. Further, the AUMC in [13] turned out to be 5600 ng·h/mL. For the same molecule, the UI in data set [14] is listed as 1. Moreover, the Cmax in [15] came out at 240 ng/mL. Also, in data set [16], the CL was found to be 80.36 mL/h.

Broadly, the AUC(0-t) is the area under the concentration-time curve up to a stated or last time point. Low values mean less exposure, high ones more exposure. One may read the CL/F as clearance divided by bioavailability, as obtained after extravascular dosing. In data set [17], `O=C(c1ccccc1)c1ccc2n1CCC2C(=O)O` (stereo not drawn) [KETOROLAC] yielded an AUMC of 3300 ng·h/mL. Moreover, the Activity entry in [1] and in [5] was “Dose-dependent effect” throughout. For the same molecule, the MRT in data set [18] was 3.1 h. For the same molecule, the outcome in data set [19] was inactive. For the same molecule, the half-life in data set [3] is over 4 h; in data set [6], over 4 h; in data set [7], over 4 h; in [11], over 4 h; in data set [25], 1.65 h; in [26] it was 1.99 h. The area under the curve AUC(0-t) at 6 h in data set [20] turned out to be 855 ng·h/mL. This molecule had an apparent clearance CL/F in [21] of 1.57 mL/min. The time of peak concentration (Tmax) in data set [22] is 1 h. For the same molecule, in data set [23], the outcome was Active. Also, the Cmax in [24] was 400 ng/mL. For the same molecule, in data set [27], the UI turned out to be 10.

Source of the values: ChEMBL document CHEMBL1136962, “Galactosyl prodrug of ketorolac: synthesis, stability, and pharmacological and pharmacokinetic evaluations” (J Med Chem, 2009).
